b-catenin transl: beta-catenin nuclear translocation modulation; 0.3% of 190,000 active; AID 1665; nuclear translocation activity, % at 5 µM; HeLa beta-catenin nuclear translocation, immunofluorescence imaging;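 active means nuclear translocation activity above 50% at 5 µM, with a well cell count of 50 or more; inconclusive means wells under 50 cells across six images, flagged as toxic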;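 further: per-cell ratio of nuclear to cytoplasmic median beta-catenin stain intensity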
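assay system = human HeLa cells, endogenous beta-catenin | times = compound treatment 24 h, 37°C, 5% CO2 | detection = Anti-beta-catenin immunofluorescence on PFA-fixed, Triton-permeabilized cells, DAPI nuclei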
MT stabilize HCS: microtubule stabilizers in HeLa cells | AID 2205 | 0.83% of 200,000 active | % tubulin-high responders, % at 10 µM | HeLa tubulin immunostaining HCS, 24 h; share of cells brighter than vehicle mean+2SD;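 active means plate Z-score above 3 for both tubulin-high and condensed-nucleus cell shares, with cell loss under 80%, at 10 µM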;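 further: anti alpha tubulin signal scored within the nucleus-defined area of each cell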
Cl transport mod: modulates chloride dependent transport by human KCC2; 2.2% of 190,000 active; AID 1456; KCC2 cells, thallium flux FluoZin-2 fluorescence; B-score of Tl+ flux slope (higher = more flux/activation; lower = inhibition) at 10 µM; Q9H2X9;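 active means thallium flux slope and its plate-corrected score both differing from the plate sample mean at a set confidence after two filtering rounds, in either direction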;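 further: slope of fluorescence scaled to starting intensity during 10 to 20 s after thallium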
Target sequence (Q9H2X9 whole entry, looked up): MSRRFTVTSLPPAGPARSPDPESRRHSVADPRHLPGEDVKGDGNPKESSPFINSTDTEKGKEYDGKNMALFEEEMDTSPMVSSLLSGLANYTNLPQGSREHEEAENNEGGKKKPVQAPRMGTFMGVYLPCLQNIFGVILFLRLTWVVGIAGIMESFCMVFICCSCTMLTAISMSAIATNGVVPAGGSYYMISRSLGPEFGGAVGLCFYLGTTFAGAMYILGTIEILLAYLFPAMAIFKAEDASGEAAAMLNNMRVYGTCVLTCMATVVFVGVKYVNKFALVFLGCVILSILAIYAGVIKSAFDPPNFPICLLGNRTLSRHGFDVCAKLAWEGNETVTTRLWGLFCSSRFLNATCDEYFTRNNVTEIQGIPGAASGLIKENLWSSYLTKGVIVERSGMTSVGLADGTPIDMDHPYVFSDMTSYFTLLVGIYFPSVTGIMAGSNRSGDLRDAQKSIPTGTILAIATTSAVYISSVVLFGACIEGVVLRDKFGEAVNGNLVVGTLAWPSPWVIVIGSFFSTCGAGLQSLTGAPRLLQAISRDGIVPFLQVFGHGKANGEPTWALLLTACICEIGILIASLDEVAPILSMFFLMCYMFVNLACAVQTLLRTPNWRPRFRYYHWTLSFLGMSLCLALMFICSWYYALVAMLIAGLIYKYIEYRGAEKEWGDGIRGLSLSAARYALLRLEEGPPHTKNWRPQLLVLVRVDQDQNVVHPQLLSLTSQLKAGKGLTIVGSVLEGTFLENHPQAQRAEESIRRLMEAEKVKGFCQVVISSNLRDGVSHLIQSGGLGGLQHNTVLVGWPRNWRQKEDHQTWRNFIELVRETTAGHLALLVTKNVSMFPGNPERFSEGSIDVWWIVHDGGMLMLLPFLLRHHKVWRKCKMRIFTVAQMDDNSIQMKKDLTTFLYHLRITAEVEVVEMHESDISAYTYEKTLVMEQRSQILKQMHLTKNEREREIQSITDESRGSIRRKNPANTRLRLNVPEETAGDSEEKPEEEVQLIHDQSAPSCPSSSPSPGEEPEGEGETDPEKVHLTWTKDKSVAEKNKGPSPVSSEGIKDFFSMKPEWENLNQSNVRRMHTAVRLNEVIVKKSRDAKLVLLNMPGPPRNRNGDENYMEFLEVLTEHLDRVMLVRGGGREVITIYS
Pf gametocyte: P. falciparum stage V gametocyte viability inhibition. P. falciparum stage V gametocytes, ATP luminescence, 24 h. inhibition, % at 10.9 µM. 0.065% of 150,000 active. AID 743093;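 active means inhibition above the mean plus 3 SD of compounds within the control limits, set per campaign, cut at about 38% in these data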
WT yeast gro inh: growth inhibition of WT yeast, mitochondrial fusion screen; AID 1362; mitochondrial fusion phenotypic screen, WT strain; inhibition, % at 10 µM; 2.1% of 190,000 active; in the data active means inhibition above about 58%; tested in S. cerevisiae
KCC2 sec1: KCC2 (human) modulation, secondary assay; shares compounds with Cl transport mod; HEK293-KCC2, thallium flux, FluoZin2 fluorescence; hits give high values; normalised thallium flux (F/F0 slope) at 10 µM; 15% of 3,700 active;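 active means thallium flux slope above the same plate's solvent-only control mean plus 3 SD; inconclusive means the two replicate wells disagree; inactive means no significant difference from solvent-only control wells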
KCC2 bumet counter: thallium flux despite bumetanide block in KCC2 cells, secondary assay 3. 49% of 3,700 active. HEK293-KCC2 + bumetanide/ouabain, thallium flux FluoZin2; hits give high values. normalized thallium flux at 10 µM. shares compounds with Cl transport mod;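 active means thallium entry rate above the same plate's blocked-transporter control wells by more than 3 SD; inconclusive means the two repeat wells disagree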;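 further: raw slope of fluorescence over initial fluorescence between 10 and 20 s after thallium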
KCC2 secondary2: KCC2 (human) modulation, second secondary assay | AID 1715 | 23% of 3,700 active | HEK293-KCC2, thallium flux FluoZin2 fluorescence; actives lie on both sides; F/F0 rise rate, 10–20 s post-thallium | shares compounds with Cl transport mod | normalized thallium flux at 10 µM;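 active means thallium flux slope more than 3 SD above or below the plate's solvent-only control mean, mostly below; inconclusive means the two repeat wells disagreed; inactive means no significant shift from solvent-only controls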
HEK293 Tl flux: counter-screen for KCC2 modulators: effect in parental HEK293 cells | thallium flux FluoZin2, ouabain; baseline-ratio fluorescence slope, 10–20 s after thallium | thallium flux rate (normalised fluorescence) at 10 µM | shares compounds with Cl transport mod | 46% of 3,700 active;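 active means thallium flux rate significantly above the same plate's solvent-only control wells, beyond their mean plus 3 SD; inconclusive means the two replicate wells gave conflicting results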
KCC2 retest ouab: KCC2 (human) modulation, ouabain retest; shares compounds with Cl transport mod; HEK293-KCC2, thallium flux FluoZin2 fluorescence; bidirectional: low = inhibitor, high = activator; raw Tl+ flux slope (below DMSO = inhibition, above = activation) at 10 µM; 48% of 3,700 active;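 active means thallium flux slope beyond 3 SD from same-plate DMSO control mean in most replicates, usually higher, sometimes lower; inconclusive means repeat tests gave conflicting results; inactive means no significant difference from controls in most replicates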;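 further: slope of initial-normalized fluorescence between seconds 10 and 20 after thallium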
HEK counter2: acts in parental HEK cells, second KCC2 counter-screen; 33% of 3,700 active; AID 1718; shares compounds with Cl transport mod; thallium flux slope at 10 µM; HEK293 parental, thallium flux FluoZin-2 fluorescence slope;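 active means thallium flux slope above the same plate's solvent-control mean plus 3 SD in both duplicate wells; inconclusive means duplicate wells that disagreed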;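 further: run without ouabain in cells lacking the KCC2 cotransporter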
Large screens that a line does not name were inactive (follow-up assays come after a bar, where shown). This is a sample that favours compounds with a hit; in the whole collection about 4% have one here.

Cn1c(-c2sccc2OCc2ccc(Cl)cc2Cl)n[nH]c1=S	Cl transport mod 5.24, WT yeast gro inh 64.0 | KCC2 sec1 inactive | KCC2 bumet counter 0.0134 | KCC2 secondary2 inactive | HEK293 Tl flux 0.0118 | KCC2 retest ouab inactive | HEK counter2 0.012
CN1CCN(C(=S)NC(=O)c2ccc(Cl)cc2)CC1	Cl transport mod 14 (no result: Pf gametocyte) | KCC2 sec1 inactive | KCC2 bumet counter 0.02 | KCC2 secondary2 inactive | HEK293 Tl flux 0.018 | KCC2 retest ouab 0.029 | HEK counter2 0.017
CCOC(=O)N1CCN(C(=O)COc2ccc(S(=O)(=O)NCC(C)C)cc2C)CC1	none (no result: Cl transport mod, Pf gametocyte) | KCC2 sec1 inactive | KCC2 bumet counter inactive | KCC2 secondary2 inactive | HEK293 Tl flux inactive | KCC2 retest ouab inactive | HEK counter2 inactive
S=c1[nH]c(-c2ccccc2)cn1/N=C/c1cccc2ccccc12	MT stabilize HCS 18, Cl transport mod 58, WT yeast gro inh 75 | KCC2 sec1 inactive | KCC2 bumet counter 0.079 | KCC2 secondary2 0.077 | HEK293 Tl flux 0.078 | KCC2 retest ouab 0.086 | HEK counter2 0.07
CN1CCN(C(=O)CSc2nc(-c3ccco3)cc(C(F)(F)F)n2)CC1	none
CCCCNC(=O)[C@H](CSCc1ccccc1)N1Cc2ccccc2C1=O	Cl transport mod -2.63 (no result: Pf gametocyte) | KCC2 sec1 inconclusive | KCC2 bumet counter inactive | KCC2 secondary2 inactive | HEK293 Tl flux inactive | KCC2 retest ouab 0.0171 | HEK counter2 inactive
CCC(C(=O)Nc1ccsc1C(=O)OC)c1ccccc1 (stereo not given)	Cl transport mod -3.2 | KCC2 sec1 inactive | KCC2 bumet counter inactive | KCC2 secondary2 inactive | HEK293 Tl flux inconclusive | KCC2 retest ouab inconclusive | HEK counter2 inactive
Cc1cc(NC(=O)C2CC(c3ccc(F)cc3)=NO2)n(-c2ccccc2)n1 (stereo not given)	none (no result: b-catenin transl, Cl transport mod, Pf gametocyte)
Cc1cc(C)nc(N2CCCC(C(=O)NC(C)CCc3ccco3)C2)n1 (stereo not given)	none (no result: Cl transport mod) | KCC2 sec1 inactive | KCC2 bumet counter inactive | KCC2 secondary2 inactive | HEK293 Tl flux inactive | KCC2 retest ouab inactive | HEK counter2 inactive
CC(=O)Nc1nnc(-c2ccco2)o1	none
CCn1c(NN)nc2sc3c(c2c1=O)CCC3	Cl transport mod 6 (no result: b-catenin transl, Pf gametocyte) | KCC2 sec1 0.014 | KCC2 bumet counter 0.019 | KCC2 secondary2 inactive | HEK293 Tl flux 0.018 | KCC2 retest ouab 0.03 | HEK counter2 inconclusive
CCOC(=O)c1c(-c2ccccc2)csc1NC(=O)/C(C#N)=C/c1ccc(O)c(OC)c1	Cl transport mod 5.25 | KCC2 sec1 inactive | KCC2 bumet counter 0.0113 | KCC2 secondary2 inactive | HEK293 Tl flux 0.00948 | KCC2 retest ouab inactive | HEK counter2 inactive
COc1cc(NC(=O)CN2C(=O)CN(C)C2=O)c(C)cc1[N+](=O)[O-]	none
CCOC(=O)C1=C(C)Nc2nnnn2C1c1cccnc1 (stereo not given)	none (no result: Cl transport mod, Pf gametocyte) | KCC2 sec1 inactive | KCC2 bumet counter inactive | KCC2 secondary2 inactive | HEK293 Tl flux inactive | KCC2 retest ouab inactive | HEK counter2 inactive
CCOC(=O)N1CCN(S(=O)(=O)c2ccc(OCC)c(C)c2)CC1	none
Cc1cc(C)nc(NC(=O)CSc2nc3ccccc3s2)n1	none (no result: b-catenin transl, Cl transport mod, Pf gametocyte)
CC1=NN(C(N)=S)C(=O)C1N=Nc1ccccc1C(=O)O (stereo not given)	none (no result: b-catenin transl, MT stabilize HCS, Cl transport mod, WT yeast gro inh)
Cc1ccc(OC(C)C(=O)N/N=C/c2ccccn2)cc1 (stereo not given)	none (no result: Cl transport mod)
COc1cc(C(=O)OC2CSCC2NC(=O)c2ccccc2)cc(OC)c1OC (stereo not given)	none
Cc1ccc(C(=S)NCS(=O)(=O)c2ccc(C)cc2)cc1	none (no result: b-catenin transl)
CCCOc1ccc(C(=O)CCC(=O)OCC(=O)N2CC(=O)Nc3ccccc32)cc1	none (no result: Pf gametocyte)
O=C1/C(=C/c2ccccc2)SC(=S)N1N1C(=O)C2CC2C1=O (stereo not given)	none
Cc1ccc(Nc2nnc(SCc3cc(=O)n4ccsc4n3)s2)c(C)c1	Cl transport mod -7.6 | KCC2 sec1 inactive | KCC2 bumet counter inactive | KCC2 secondary2 inconclusive | HEK293 Tl flux inactive | KCC2 retest ouab 0.016 | HEK counter2 inactive
COc1ccc(CN2CCNC(=O)C2CC(=O)N2CCCO2)c(OC)c1 (stereo not given)	none
Cc1[nH]n2c(=O)cc(C(C)(C)C)nc2c1-c1ccccc1	none (no result: Cl transport mod)
O=C(CSc1nc2ccccc2c(=O)n1Cc1ccco1)NCCN1C(=O)CSC1=O	none (no result: MT stabilize HCS, WT yeast gro inh)
CCOc1ccc(C(=O)NCC(=O)OCc2ccc(F)cc2Cl)cc1	none
Cc1ccc(S(=O)(=O)N2CCc3ccccc3C2CC(=O)O)cc1 (stereo not given)	none (no result: MT stabilize HCS, WT yeast gro inh)
CN1C(=O)C(N=Nc2ccccc2C(=O)O)N(C)C1=S (stereo not given)	Cl transport mod -4.7 | KCC2 sec1 inactive | KCC2 bumet counter 0.0017 | KCC2 secondary2 inconclusive | HEK293 Tl flux 0.0054 | KCC2 retest ouab 0.015 | HEK counter2 inactive
Cc1nonc1-c1csc(N)n1	none
CC(Cc1nnc(N)s1)c1ccccc1 (stereo not given)	none (no result: b-catenin transl, MT stabilize HCS, Cl transport mod, WT yeast gro inh)
COC(=O)C1=C(N)N(c2ccccc2F)C2=C(C(=O)CC(C)(C)C2)C1c1ccc(OC)c(OC)c1 (stereo not given)	none
CCCCNC(=S)N=Nc1c(O)[nH]c2ccccc12	Cl transport mod 25 (no result: Pf gametocyte) | KCC2 sec1 inconclusive | KCC2 bumet counter 0.049 | KCC2 secondary2 inconclusive | HEK293 Tl flux 0.035 | KCC2 retest ouab 0.04 | HEK counter2 0.025
O=C(NCCN1CCOCC1)c1cc([N+](=O)[O-])cc([N+](=O)[O-])c1	none (no result: b-catenin transl, MT stabilize HCS, Cl transport mod, WT yeast gro inh)
COc1cccc(/C=C/C(=O)OCC(=O)NCCC2=CCCCC2)c1	none
CCC1CCCCN1S(=O)(=O)c1ccc(C(=O)Nc2nnc(-c3ccccc3Cl)o2)cc1 (stereo not given)	Cl transport mod 19 (no result: Pf gametocyte) | KCC2 sec1 0.015 | KCC2 bumet counter 0.071 | KCC2 secondary2 inactive | HEK293 Tl flux 0.034 | KCC2 retest ouab 0.042 | HEK counter2 inconclusive
COC(=O)Cc1ccc(NC(=S)Nc2ccc(N3CCOCC3)cc2)cc1	none
